Test results as given in ChEMBL document CHEMBL1124215, “Improved delivery through biological membranes. 26. Design, synthesis, and pharmacological activity of a novel chemical delivery system for beta-adrenergic blocking agents” (1988).

Tests used:
Assay type in all cases: functional
[1] = system: Oryctolagus cuniculus; test: Percentage change of IOP in rabbits after 6 hr administration (1%) of compound
Procedure, shortened: (§1)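 Rabbits received 1% or 2.5% drug solution in pH 7.4 buffer or saline in both eyes, at least four per group. A control group of at least three rabbits received carrier only. IOP was read by pneumatonometer in unrestrained, unanesthetized animals after one drop of 0.5% propacaine diluted 1:2 with saline. Readings were taken at 30 and 60 min and at 2–8 h. Values are mean ± SE, with significance by Student's t test.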

[2] = system: Oryctolagus cuniculus; test: Percentage change of IOP in rabbits after 3h administration (1%) of compound; procedure, shortened: as §1
[3] = system: Oryctolagus cuniculus; test: Percentage change of IOP in rabbits after 4 hr administration (1%) of compound; procedure, shortened: as §1
[4] = system: Oryctolagus cuniculus; test: Effect on IOP of rabbits 30 mins after administration (1%)
Procedure, shortened: (§2)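 IOP was read by pneumatonometer in unrestrained, unanesthetized rabbits after local propacaine drops. Drug was given as a 1% or 2.5% solution in pH 7.4 buffer or saline to both eyes, at least four rabbits per group; controls (at least three) received carrier only. Readings were taken at 30 and 60 min and at 2, 3, 4, 6 and 8 h. Values are mean ± SE; Student's t test.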

[5] = system: Oryctolagus cuniculus; test: Effect on IOP of rabbits 1 hr after administration (1%); procedure, shortened: as §2
[6] = system: Oryctolagus cuniculus; test: Effect on IOP of rabbits 4 hr after administration (1%); procedure, shortened: as §2
[7] = system: Oryctolagus cuniculus; test: Effect on IOP of rabbits 6 hr after administration (1%); procedure, shortened: as §2
[8] = system: Oryctolagus cuniculus; test: Percentage change of IOP in rabbits after 30 min administration (1%) of compound; procedure, shortened: as §1
[9] = system: Oryctolagus cuniculus; test: Effect on IOP of rabbits 3h after administration (1%); procedure, shortened: as §2
[10] = system: Oryctolagus cuniculus; test: Percentage change of IOP in rabbits after 0 min administration (1%) of compound; procedure, shortened: as §2
[11] = system: Oryctolagus cuniculus; test: Percentage change of IOP in rabbits after 5 hr administration (1%) of compound; procedure, shortened: as §1
[12] = system: Oryctolagus cuniculus; test: Effect on IOP of rabbits 5 hr after administration (1%)
[13] = system: Oryctolagus cuniculus; test: Effect on IOP of rabbits 0 min after administration (1%); procedure, shortened: as §2
[14] = system: Oryctolagus cuniculus; test: Percentage change of IOP in rabbits after 2 hr administration (1%) of compound; procedure, shortened: as §2
[15] = system: Oryctolagus cuniculus; test: Percentage change of IOP in rabbits after 8 hr administration (1%) of compound; procedure, shortened: as §1
[16] = system: Oryctolagus cuniculus; test: Percentage change of IOP in rabbits after 1 hr administration (1%) of compound; procedure, shortened: as §2
[17] = system: Oryctolagus cuniculus; test: Effect on IOP of rabbits 2 hr after administration (1%); procedure, shortened: as §2
[18] = system: Oryctolagus cuniculus; test: Effect on IOP of rabbits 8 hr after administration (1%); procedure, shortened: as §2

Row | Structure (SMILES) | Change [1] [%] | Change [2] [%] | Change [3] [%] | IOP [4] [mmHg] | IOP [5] [mmHg] | IOP [6] [mmHg] | IOP [7] [mmHg] | Change [8] [%] | IOP [9] [mmHg] | Change [10] [%] | Change [11] [%] | IOP [12] [mmHg] | IOP [13] [mmHg] | Change [14] [%] | Change [15] [%] | Change [16] [%] | IOP [17] [mmHg] | IOP [18] [mmHg]
1 | CC(C)(C)NC[C@H](O)COc1nsnc1N1CCOCC1 (stereo in doubt; 1b) [TIMOLOL] | 12.4 | 14.3 | 14.8 | 26 | 27.25 | 24.88 | 25.58 | >-10.93 | 25 | 0 | 16.9 | 24.25 | 29.19 | 6.78 | >9.8 | 6.65 | 27.21 | 
2 | CC(C)(C)NC[C@H](O)COc1nsnc1N1CCOCC1 (stereo in doubt) [TIMOLOL] | 1.2 | -11.6 | -5.31 | 27.75 | 24.3 | 26.93 | 28.78 | -2.43 | 25.13 | 0 | -5.49 | 26.88 | 28.44 | -15.6 |  | -14.6 | 24 | 26.33
